Series [1] has as its target Replicase polyprotein 1ab (Severe acute respiratory syndrome coronavirus 2) (UniProt P0DTD1). In words: Inhibition of SARS-CoV-2 MPro at 5 uM using MCAAVLQSGFR-Lys(Dnp)-Lys-NH2 as substrate incubated for 10 mins by FRET assay. A digest of the protocol: (§1)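 3CLpro FRET assay at 5 μM compound, run as the standard protocol (10 min 37 °C preincubation, ex 320/em 405 nm kinetic read). The assay buffer either contained 4 mM DL-dithiothreitol or had none added. Ebselen served as the control.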

The target is the same in series [2]. In words: Inhibition of SARS-CoV-2 MPro at 5 uM using MCAAVLQSGFR-Lys(Dnp)-Lys-NH2 as substrate in presence of DTT incubated for 10 mins by FRET assay. A digest of the protocol:
as §1

Series [3] shares this target. In words: Inhibition of SARS-CoV-2 MPro at 1 uM using MCAAVLQSGFR-Lys(Dnp)-Lys-NH2 as substrate incubated for 10 mins by FRET assay relative to control.
Series [4] addresses Replicase polyprotein 1ab (Severe acute respiratory syndrome coronavirus 2, UniProt P0DTD1). The experiment in a line: Inhibition of SARS-CoV-2 MPro using MCAAVLQSGFR-Lys(Dnp)-Lys-NH2 as substrate incubated for 10 mins by FRET assay. The essentials: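 Same 3CLpro FRET protocol (enzyme working 1.5 μM, substrate 500 μM, Tris/NaCl/glycerol buffer pH 7.3, 10 min 37 °C preincubation, ex 320/em 405 nm kinetic read for 10 min). Compounds were tested at 0.1, 0.5, 1 and 5 μM from 5 mM DMSO stocks. IC50 is the average of three independent experiments.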

In series [5] the test system is Vero C1008. In words: Cytotoxicity against African green monkey Vero E6 assessed as inhibition of cell growth at 20 uM incubated for 26 hrs. The settings on record: chlorocebus sabaeus, vero c1008, 26 h. It is filed as toxicity, cell-based.
The nature of series [6]: Cytotoxicity against African green monkey Vero E6 assessed as inhibition of cell growth incubated for 26 hrs. It is filed as toxicity, cell-based. Particulars: chlorocebus sabaeus, Vero E6 cells (Vero C1008). A digest of the protocol: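 Vero E6 cells were seeded at 1.7 × 10^4/well in DMEM high glucose/10% FBS and grown 24 h at 37 °C, 5% CO2. Compound was then added in DMEM/5% FBS, final 1% DMSO, for 26 h. Viability was read with the CellTiter 96 aqueous nonradioactive proliferation assay. Values are averages of three or more replicate assays.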

Activity calls are given as the source filed them. The calls are words filed in the database; no cut-off is given here. Bounds are passed on as bounds.

What is called inhibition is how much of the control response was suppressed. As to `O=c1c2ccccc2[se]n1-c1ccccc1`, the inhibition result in series [1] was “Active”. Besides, the inhibition entry in series [2] is “inactive”.

A word on the IC50: it is the concentration that inhibits the measured activity by half. A word on the CC50: it is the concentration that lowers cell viability or growth by half. For `NC(=O)c1ccc2c(c1)C(=O)C(=O)N2Cc1cn(Cc2cccc(Cl)c2)nn1`, the inhibition in series [3] is 76.4%. The concentration for half-maximal inhibition (IC50) in series [4] stood at 440 nM. The Activity entry in series [5] was “Not Active”. In addition, the CC50 at 26 h in series [6] is above 20000 nM. In addition, the inhibition result in series [1] and in series [2] was “Active” each time.

In turn, `NC(=O)c1ccc2c(c1)C(=O)C(=O)N2Cc1cn(Cc2ccc(S(N)(=O)=O)cc2)nn1` came in with an inhibition in series [3] of 73.3%. The compound also gave an IC50 in series [4] of 1120 nM. Besides, the Activity result in series [5] is listed as “Not Active”. Besides, the cytotoxic concentration (CC50) at 26 h in series [6] was above 20000 nM.

In series [3], `NC(=O)c1ccc2c(c1)C(=O)C(=O)N2Cc1cn(Cc2ccc(C(F)(F)F)cc2F)nn1` yielded an inhibition of 78.1%. For the same compound, in series [4], the concentration for half-maximal inhibition (IC50) amounted to 530 nM. Also, the Activity result in series [5] is recorded as “Not Active”. Also, the CC50 at 26 h in series [6] is above 20000 nM.

Consider `NC(=O)c1ccc2c(c1)C(=O)C(=O)N2Cc1ccc2ccccc2c1`, for which the inhibition in series [3] was found to be 87.3%. Moreover, the IC50 in series [4] came to 300 nM. For the same compound, the Activity result in series [5] is “Not Active”. The cytotoxic concentration (CC50) at 26 h in series [6] was below 2200 nM. The inhibition entry in series [1] and in series [2] was “Active” in each case.

Values taken from ChEMBL document CHEMBL5329186, “Identification of novel 1,2,3-triazole isatin derivatives as potent SARS-CoV-2 3CLpro inhibitors via click-chemistry-based rapid screening” (RSC Med Chem, 2023).
